Columns and labels:
[1] = format: in vivo; settings: CD-1 mice, 10 nmol intravenously, 4 h postinjection, N = 5
Procedure, shortened: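 Anesthetised male CD-1 mice (~25 g; ketamine/xylazine i.p.) received test fluorophore intravenously. After 4 h of imaging, urine was collected from the bladder. Urine volume and optical absorbance were measured to estimate the amount of injected dye excreted.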

[2] = Optical stability in serum; format: in vitro ADME, fetal bovine serum; settings: 100% FBS, pH 7.4, 37 °C, 24 h
[3] = Optical properties in 100% FBS; format: physicochemical; settings: pH 7.4, 37 °C
Procedure, shortened: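 Absorbance (200–1100 nm) and fluorescence (350–1000 nm) spectra were recorded for 1 µM test dye in 100% FBS, pH 7.4, using fibre-optic spectrometers. Excitation was 8 mW from a 655 or 765 nm laser diode, chosen by structure. Quantum yield was calibrated against oxazine 725 in ethylene glycol (QY 19%) and ICG in DMSO (QY 13%), with absorbance matched at 655 and 765 nm.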

[4] = In vivo biodistribution and clearance by real-time NIR fluorescence imaging; settings: CD-1 mice, 10 nmol intravenously, imaging over 4 h
Procedure, shortened: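 Male CD-1 mice (~25 g) were anesthetised with ketamine 100 mg/kg and xylazine 10 mg/kg i.p., then given 10 nmol of test fluorophore intravenously. Real-time FLARE imaging used 760 nm excitation at 11 mW/cm2 with white light (400–650 nm). Colour and NIR images were acquired together at up to 15 Hz. Resected organs were also imaged. Exposure and normalisation were held constant.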

Compound | Optical stability in serum [2] | uptake in liver [4] | further results
CC1(C)C(/C=C/C=C/C=C/C=C2\N(CCCCS(=O)(=O)O)c3ccc4ccccc4c3C2(C)C)=[N+](CCCCS(=O)(=O)[O-])c2ccc3ccccc3c21 [ICG, indocyanine green] | – | – | Renal excretion amount in urine [1]: 3 % ID
Br.Br.CC1(C)C(/C=C/C2=C(Oc3ccc(CCN)cc3)C(=C/C=C3/N(CCC[N+](C)(C)C)c4ccc(S(=O)(=O)[O-])cc4C3(C)C)/CCC2)=[N+](CCC[N+](C)(C)C)c2ccc(S(=O)(=O)[O-])cc21.[Br-] [compound 4, Mono(2-((E)-2-((E)-2-(4-(2-aminoethyl)phenoxy)-3-((E)-2-(3,3-dimethyl-5-sulfonato-1-(3-(trimethylammonio)propyl)-indolin-2-ylidene)ethylidene)cyclohex-1-en-1-yl)vinyl)-3,3-dimethyl-1-(3-(trimethylammonio)propyl)-3H-indol-1-ium-5-sulfonate) Tribromide] | least stable | – | molar extinction coefficient [3]: highest; quantum yield [3]: highest
Br.Br.CC1(C)C(/C=C/C2=C(Sc3ccc(C(=O)O)cc3)C(=C/C=C3/N(CCC[N+](C)(C)C)c4ccc(S(=O)(=O)[O-])cc4C3(C)C)/CCC2)=[N+](CCC[N+](C)(C)C)c2ccc(S(=O)(=O)[O-])cc21.[Br-] [compound 8, Mono(2-((E)-2-((E)-2-((4-carboxyphenyl)thio)-3-((E)-2-(3,3-dimethyl-5-sulfonato-1-(3-(trimethylammonio)propyl)indolin-2-ylidene)ethylidene)cyclohex-1-en-1-yl)vinyl)-3,3-dimethyl-1-(3-(trimethylammonio)propyl)-3H-indol-1-ium-5-sulfonate) Tribromide] | – | weak uptake in liver | –
Mono(2-((E)-2-((E)-2-((4-(aminomethyl)phenyl)thio)-3-((E)-2-(3,3-dimethyl-5-sulfonato-1-(3-(trimethylammonio)propyl)indolin-2-ylidene)ethylidene)cyclohex-1-en-1-yl)vinyl)-3,3-dimethyl-1-(3-(trimethylammonio)propyl)-3H-indol-1-ium-5-sulfonate) Tribromide [compound 11] | increased stability | – | –
Mono(2-((E)-2-((E)-2-((4-(carboxymethyl)phenyl)thio)-3-((E)-2-(3,3-dimethyl-5-sulfonato-1-(3-(trimethylammonio)propyl)indolin-2-ylidene)ethylidene)cyclohex-1-en-1-yl)vinyl)-3,3-dimethyl-1-(3-(trimethylammonio)propyl)-3H-indol-1-ium-5-sulfonate) Tribromide [compound 9] | increased stability | weak uptake in liver | –

Source: article PMC4388048 (Journal of medicinal chemistry, 2015)
